# Reference: ChEMBL document CHEMBL1671655, “Anidulafungin is fungicidal and exerts a variety of postantifungal effects against Candida albicans, C. glabrata, C. parapsilosis, and C. krusei isolates” (2009)
# The source made the active and inactive calls. The calls are words filed in the database; no cut-off is given here. Starred links: 1 amine or outer side, 2 acyl side, 3 side chain; linkers in the order of their positions; H or OH if unused. Positions of bridges follow the written chain, without caps; N, C: chain ends. Non-standard residues stand in square brackets, D forms with d. Residues, ends and D or L forms follow the SMILES beside them. *: point of attachment. pTerphenylCO(4''-OnC5H11) = CCCCCOc1ccc(-c2ccc(-c3ccc(C(=O)*)cc3)cc2)cc1; Orn(4R-OH,5R-OH) = O=C([C@H](C[C@@H](O)[C@@H](O)N[*:3])N[*:1])[*:2]; hTyr(3S-OH,4S-OH) = N[C@H](C(=O)O)[C@H](O)[C@@H](O)c1ccc(O)cc1; Pro(3S-OH,4S-Me) = C[C@H]1CN[C@H](C(=O)O)[C@H]1O; Hyp = O=C(O)[C@@H]1C[C@@H](O)CN1
# How the values were obtained:
# Candida albicans [1] = test: Fungicidal activity against Candida albicans isolate 1 assessed as log reduction in bacterial count at 16 times MIC after drug exposure for 1 hr followed by washout measured after 48 hrs in the absence of drug by PAFE study; type: functional
# How it was run: (§1)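 Starting inoculum ~1 x 10^5 to 5 x 10^5 CFU/ml in MOPS-buffered RPMI 1640 (pH 7.0) with drug at multiples of the CLSI M27-A3 MIC. After 1 h at 35°C, cells washed and centrifuged three times at 1,400 x g for 10 min, then resuspended in warm drug-free RPMI. Shaken at 35°C and plated on SDA at 0–48 h; CFU counted after 48 h. Run twice per isolate; means.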
# Candida albicans [2] = test: Antifungal activity against Candida albicans isolate 1 by CLSI M27-A3 broth microdilution method; type: functional
# How it was run: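 CLSI M27-A3 broth microdilution in RPMI 1640 buffered to pH 7.0 with MOPS. Starting inoculum 0.5 x 10^3 to 2.5 x 10^3 cells/ml, incubated at 35°C. MIC read as the lowest concentration giving >50% growth reduction versus control. Each isolate tested on at least three occasions.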
# Candida parapsilosis [3] = test: Fungicidal activity against Candida parapsilosis isolate S assessed as log reduction in bacterial count at MIC after drug exposure for 1 hr followed by washout measured after 48 hrs in the absence of drug by PAFE study; type: functional; details: Lodderomyces parapsilosis
# How it was run: (§2)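 Inoculum about 1 x 10^5 to 5 x 10^5 CFU/ml in RPMI 1640 (MOPS, pH 7.0) with drug, shaken at 35°C for 1 h. Cells were then washed and centrifuged at 1,400 x g for 10 min (3 cycles) and resuspended in warm drug-free RPMI. Samples plated on SDA at 0, 2, 4, 8, 12, 24 and 48 h; CFU counted after 48 h at 35°C. Run twice per isolate; means.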
# Candida parapsilosis [4] = test: Antifungal activity against Candida parapsilosis isolate 1 assessed as time period for bacterial growth inhibition at 16 times MIC after 1 hr drug exposure; type: functional
# How it was run: (§3)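 Inoculum of about 1 x 10^5 to 5 x 10^5 CFU/ml in MOPS-buffered RPMI (pH 7.0), shaken at 35°C and exposed to drug for 1 h. Cells then washed and centrifuged three times and resuspended in drug-free warm RPMI. Samples plated on SDA at 0, 2, 4, 8, 12, 24 and 48 h, with CFU counted after 48 h at 35°C. Run twice per isolate; values are means.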
# Nakaseomyces glabratus [5] = test: Fungicidal activity against Candida glabrata isolate 1 assessed as log reduction in bacterial count at 4 times MIC after drug exposure for 1 hr followed by washout measured after 48 hrs in the absence of drug by PAFE study; type: functional; how it was run: as §1
# Nakaseomyces glabratus [6] = test: Antifungal activity against Candida glabrata isolate 1 assessed as time period for bacterial growth inhibition at 16 times MIC after 1 hr drug exposure; type: functional; how it was run: as §3
# Nakaseomyces glabratus [7] = test: Antifungal activity against Candida glabrata isolate 3 assessed as time period for bacterial growth inhibition at 4 times MIC after 1 hr drug exposure; type: functional; how it was run: as §3
# Nakaseomyces glabratus [8] = test: Fungicidal activity against Candida glabrata isolate 1 assessed as log reduction in bacterial count at MIC after drug exposure for 1 hr followed by washout measured after 48 hrs in the absence of drug by PAFE study; type: functional; how it was run: as §1
# Nakaseomyces glabratus [9] = test: Fungicidal activity against Candida glabrata isolate 2 assessed as log reduction in bacterial count at 4 times MIC after 48 hrs by time-kill analysis; type: functional; details: isolate 2, 48 h
# How it was run: (§4)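 Isolates subcultured twice on SDA, suspended to 0.5 McFarland, giving ~1 x 10^5 to 5 x 10^5 CFU/ml in MOPS-buffered RPMI 1640 (pH 7.0) with or without drug at multiples of MIC (MIC by CLSI M27-A3). Tubes shaken at 35°C with continuous drug. Sampled at 0–48 h, diluted 10-fold and plated on SDA; CFU counted after 48 h at 35°C. Run twice per isolate; means.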
# Candida parapsilosis [10] = test: Antifungal activity against Candida parapsilosis by NCCLS M27A broth microdilution method; type: functional; details: Lodderomyces parapsilosis
# Nakaseomyces glabratus [11] = test: Fungicidal activity against Candida glabrata isolate 2 assessed as log reduction in bacterial count at 16 times MIC after 48 hrs by time-kill analysis; type: functional; details: isolate 2, 48 h; how it was run: as §4
# Candida albicans [12] = test: Fungicidal activity against Candida albicans isolate 2 assessed as log reduction in bacterial count at 4 times MIC after 48 hrs by time-kill analysis; type: functional; details: isolate 2, 48 h; how it was run: as §4
# Candida albicans [13] = test: Fungicidal activity against Candida albicans isolate S assessed as log reduction in bacterial count at 16 times MIC after drug exposure for 1 hr followed by washout measured after 48 hrs in the absence of drug by PAFE study; type: functional; how it was run: as §1
# Candida parapsilosis [14] = test: Increase in susceptibility to calcofluor white in Candida parapsilosis isolate A assessed as cell wall damage at 4 times MIC after 1 hr relative to control; type: functional, organism-based
# How it was run: (§5)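 Candida given a 1-h anidulafungin pulse in MOPS-buffered RPMI 1640 (pH 7.0) at 35°C, washed three times by centrifugation, and regrown drug-free. Cells collected 8 h later, grown in YPD with 1% glucose to exponential phase, and set to OD599 0.1. Undiluted culture and 10-fold dilutions (4 µl) spotted on YPD plates with calcofluor white, then 30°C for 72 h. Triplicate; compared with no-drug cells.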
# Candida parapsilosis [15] = test: Fungicidal activity against Candida parapsilosis isolate A assessed as log reduction in bacterial count at 16 times MIC after drug exposure for 1 hr followed by washout measured after 48 hrs in the absence of drug by PAFE study; type: functional; details: Lodderomyces parapsilosis; how it was run: as §2
# Pichia kudriavzevii = test: Increase in susceptibility to calcofluor white in Candida krusei isolate ATCC 6258 assessed as cell wall damage at MIC after 1 hr relative to control; type: functional, organism-based; how it was run: as §5
# Candida parapsilosis [16] = test: Antifungal activity against Candida parapsilosis isolate 1 assessed as time period for bacterial growth inhibition at 4 times MIC after 1 hr drug exposure; type: functional; how it was run: as §3
# Candida parapsilosis [17] = test: Fungicidal activity against Candida parapsilosis isolate 1 assessed as log reduction in bacterial count at 4 times MIC after 48 hrs by time-kill analysis; type: functional; details: Lodderomyces parapsilosis, isolate 1, 48 h; how it was run: as §4
# Candida albicans [18] = test: Increase in susceptibility to SDS in Candida albicans isolate 1 assessed as cell wall damage at MIC after 1 hr relative to control; type: functional, organism-based
# How it was run: (§6)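 Cells recovered 8 h after a 1-h drug exposure were grown in YPD with 1% glucose to exponential phase and adjusted to OD599 0.1. Undiluted culture and 10-fold serial dilutions were spotted onto YPD plates containing SDS (0.01 to 0.04%), then incubated 72 h at 30°C. Growth compared with unexposed control cells; triplicate.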
# Nakaseomyces glabratus [19] = test: Fungicidal activity against Candida glabrata isolate 1 assessed as log reduction in bacterial count at 16 times MIC after 48 hrs by time-kill analysis; type: functional; details: isolate 1, 48 h; how it was run: as §4
# Nakaseomyces glabratus [20] = test: Increase in susceptibility to SDS in Candida glabrata isolate 1 assessed as cell wall damage at 4 times MIC after 1 hr relative to control; type: functional, organism-based; how it was run: as §6
# Candida parapsilosis [21] = test: Fungicidal activity against Candida parapsilosis isolate A assessed as log reduction in bacterial count at 16 times MIC after 48 hrs by time-kill analysis; type: functional; details: Lodderomyces parapsilosis
# How it was run: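 Isolates subcultured twice on SDA, then suspended to 0.5 McFarland and diluted into RPMI 1640 (MOPS, pH 7.0) with or without anidulafungin, giving about 1 x 10^5 to 5 x 10^5 CFU/ml. Tubes were shaken at 35°C. Samples were taken at 0, 2, 4, 8, 12, 24 and 48 h, serially diluted 10-fold, plated on SDA, and CFU counted after 48 h at 35°C. Each isolate was run twice; mean values.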
smiles,measurement,setting,value
"CCCCCOc1ccc(-c2ccc(-c3ccc(C(=O)N[C@H]4C[C@@H](O)[C@@H](O)NC(=O)[C@@H]5[C@@H](O)[C@@H](C)CN5C(=O)[C@H]([C@@H](C)O)NC(=O)[C@H]([C@H](O)[C@@H](O)c5ccc(O)cc5)NC(=O)[C@@H]5C[C@@H](O)CN5C(=O)[C@H]([C@@H](C)O)NC4=O)cc3)cc2)cc1 [ANIDULAFUNGIN] ({pTerphenylCO(4''-OnC5H11)}-[Orn(4R-OH,5R-OH)]T[Hyp][hTyr(3S-OH,4S-OH)]T[Pro(3S-OH,4S-Me)]; lactam 1-C)",log reduction,Candida albicans [1],2.64
same,MIC,Candida albicans [2],0.015 µg/mL
same,log reduction,Candida parapsilosis [3],0.41
same,Time,Candida parapsilosis [4],8 h
same,log reduction,Nakaseomyces glabratus [5],2.81
same,Time,Nakaseomyces glabratus [6],8 h
same,Time,Nakaseomyces glabratus [7],8 h
same,log reduction,Nakaseomyces glabratus [8],0.89
same,log reduction,Nakaseomyces glabratus [9],1.87 log CFU/ml
same,MIC90,Candida parapsilosis [10],2 µg/mL
same,log reduction,Nakaseomyces glabratus [11],3.14 log CFU/ml
same,log reduction,Candida albicans [12],2.33 log CFU/ml
same,log reduction,Candida albicans [13],2.52 log CFU/ml
same,Activity,Candida parapsilosis [14],Active
same,log reduction,Candida parapsilosis [15],3.47
same,Activity,Pichia kudriavzevii,Active
same,Time,Candida parapsilosis [16],8 h
same,log reduction,Candida parapsilosis [17],3.07 log CFU/ml
same,Activity,Candida albicans [18],Active
same,log reduction,Nakaseomyces glabratus [19],3.44 log CFU/ml
same,Activity,Nakaseomyces glabratus [20],Active
same,log reduction,Candida parapsilosis [21],3.42 log CFU/ml
